Assay results pooled from the literature.
Lines come from different studies, so protocols differ. ≈ marks a conversion by molar mass, not a printed value.

For `CCOC(=O)C1=C(CN2CCC[C@@H]2C(=O)Nc2ccc(B(O)O)cc2)NC(c2nccs2)=N[C@@H]1c1ccc(F)cc1Br`, the EC50 was 3.93 µM (Hepatitis B virus; viral replication, inhibitor, qPCR; HepDES19; 72 h).
`O=[N+]([O-])C1=Cc2ccccc2OC1c1ccc(OCc2ccc(Cl)cc2)cc1` (stereo not drawn) has an IC50 of 142 µg/mL (Leishmania tropica; parasite growth; THP-1; 72 h, intracellular, amastigote).
`Cc1ccc(N=Nc2c(N)nn3c(-c4ccco4)cc(-c4ccc(OCc5ccccc5)cc4)nc23)cc1` has an MFC of 62.5 µg/mL (≈ 125 µM) (Saccharomyces cerevisiae; microbial killing, broth dilution; ATCC9763).
`COc1ccc(C=NNC(=S)Nc2cccnc2)cc1` gave an IC50 of 642 µM (Leishmania tropica; parasite growth, MTT; 72 h, promastigote).
With `CCCCN1CN(CC(=O)O)CSC1=S` the IC50 was 94.1 µM (Leishmania tropica; parasite growth, MTT; 48 h, promastigote).
For `CCOC(=O)C1=C(CN2CCC(C(=O)Nc3ccc(B(O)O)cc3)C2)NC(c2nccs2)=NC1c1ccc(F)cc1Br` (stereo not drawn), the EC50 was 0.5 µM (Hepatitis B virus; viral replication, inhibitor, qPCR; HepDES19; 72 h).
For `Cc1ccc(N=Nc2c(N)nn3c(-c4ccc(Cl)cc4Cl)cc(-c4ccc(OCc5ccccc5)cc4)nc23)cc1`, the MFC was 125 µg/mL (≈ 216 µM) (Saccharomyces cerevisiae; microbial killing, broth dilution; ATCC9763).
For `CCOC(=O)C1=C(CN2CCCC2C(=O)Nc2cccc(B(O)O)c2)NC(c2nccs2)=NC1c1ccc(F)cc1Br` (stereo not drawn), the EC50 was 0.47 µM (Hepatitis B virus; viral replication, inhibitor, qPCR; HepDES19; 72 h).
`Cc1ccc(-c2cc(-c3ccc(OCc4ccccc4)cc3)nc3c(N=Nc4ccc(F)cc4)c(N)nn23)cc1` gave an MFC of 125 µg/mL (≈ 236 µM) (Saccharomyces cerevisiae; microbial killing, broth dilution; ATCC9763).
`O=[N+]([O-])C1=Cc2ccccc2OC1c1cccc(OCc2ccc(Cl)cc2)c1` (stereo not drawn) gave an IC50 of 149 µg/mL (Leishmania tropica; parasite growth; THP-1; 72 h, intracellular, amastigote).
With `CNC(=S)NN=Cc1ccc(OC)cc1` the IC50 was 22.7 µM (Leishmania tropica; parasite growth; J774.A1; 72 h, intracellular, amastigote).
The IC50 of `O=[N+]([O-])C1=Cc2ccccc2OC1c1ccccc1Br` (stereo not drawn) is reported as 154 µg/mL (Leishmania tropica; parasite growth; THP-1; 72 h, intracellular, amastigote).
With `S=C(NN=Cc1ccc(Br)cc1)Nc1cccnc1` the IC50 was 551 µM (Leishmania tropica; parasite growth, MTT; 72 h, promastigote).
The EC50 of `CCOC(=O)C1=C(CN2CCN(Cc3ccccc3B(O)O)CC2)NC(c2nccs2)=NC1c1ccc(F)cc1Br` (stereo not drawn) is reported as 1.47 µM (Hepatitis B virus; viral replication, inhibitor, qPCR; HepDES19; 72 h).
`COc1ccc(C=NNC(=S)Nc2cccnc2)cc1OC` gave an IC50 of over 1000 µM (Leishmania tropica; parasite growth; J774.A1; 72 h, intracellular, amastigote).
For `COc1ccc(N=Nc2c(N)nn3c(-c4ccc(Cl)cc4Cl)cc(-c4ccc(OCc5ccccc5)cc4)nc23)cc1`, the MFC was 500 µg/mL (≈ 840 µM) (Saccharomyces cerevisiae; microbial killing, broth dilution; ATCC9763).
With `COc1ccc(C2Oc3ccccc3C=C2[N+](=O)[O-])cc1` (stereo not drawn) the IC50 was 150 µg/mL (Leishmania tropica; parasite growth; THP-1; 72 h, intracellular, amastigote).
For `CCOC(=O)C1=C(CN2CCN(Cc3ccc(B(O)O)cc3)CC2)NC(c2nccs2)=NC1c1ccc(F)cc1Br` (stereo not drawn), the EC50 was 0.97 µM (Hepatitis B virus; viral replication, inhibitor, qPCR; HepDES19; 72 h).
With `COc1ccc(N=Nc2c(N)nn3c(-c4ccc(C)cc4)cc(-c4ccc(OCc5ccccc5)cc4)nc23)cc1` the MFC was 125 µg/mL (≈ 231 µM) (Saccharomyces cerevisiae; microbial killing, broth dilution; ATCC9763).
For `CNC(=S)NN=Cc1ccc(OC)c(OC)c1`, the IC50 was 454 µM (Leishmania tropica; parasite growth; J774.A1; 72 h, intracellular, amastigote).
`O=[N+]([O-])C1=Cc2ccccc2OC1c1ccc(OCc2ccc(F)cc2)cc1` (stereo not drawn) has an IC50 of 181 µg/mL (Leishmania tropica; parasite growth; THP-1; 72 h, intracellular, amastigote).
`CC(=O)N1CCN(c2ccc(OCC3COC(Cn4ccnc4)(c4ccc(Cl)cc4Cl)O3)cc2)CC1` (stereo not drawn) gave an MFC of 15.6 µg/mL (≈ 29.4 µM) (Saccharomyces cerevisiae; microbial killing, broth dilution; ATCC9763).
The IC50 of `C[C@@H]1[C@H](O)[C@@H](C)/C=C/C=C/C=C/C=C/C=C/C=C/C=C/[C@H](O[C@@H]2O[C@H](C)[C@@H](O)[C@H](N)[C@@H]2O)C[C@@H]2O[C@](O)(C[C@@H](O)C[C@@H](O)[C@H](O)CC[C@@H](O)C[C@@H](O)CC(=O)O[C@H]1C)C[C@H](O)[C@H]2C(=O)O` is reported as 17.9 µM (Leishmania tropica; parasite growth, MTT; 72 h, promastigote).
For `O=[N+]([O-])C1=Cc2ccccc2OC1c1ccccc1Cl` (stereo not drawn), the IC50 was 164 µg/mL (Leishmania tropica; parasite growth; THP-1; 72 h, intracellular, amastigote).
`OC(Cn1cncn1)(Cn1cncn1)c1ccc(F)cc1F` gave an MIC of 4 µg/mL (≈ 13.1 µM) (Saccharomyces cerevisiae; microbial growth, broth dilution; BY4741; 48 h).
The MFC of `COc1ccc(N=Nc2c(N)nn3c(-c4ccco4)cc(-c4ccc(OCc5ccccc5)cc4)nc23)cc1` is reported as 125 µg/mL (≈ 242 µM) (Saccharomyces cerevisiae; microbial killing, broth dilution; ATCC9763).
The MIC of `C[C@@H]1[C@H](O)[C@@H](C)/C=C/C=C/C=C/C=C/C=C/C=C/C=C/[C@H](O[C@@H]2O[C@H](C)[C@@H](O)[C@H](N)[C@@H]2O)C[C@@H]2O[C@](O)(C[C@@H](O)C[C@@H](O)[C@H](O)CC[C@@H](O)C[C@@H](O)CC(=O)O[C@H]1C)C[C@H](O)[C@H]2C(=O)O` is reported as 0.25 µg/mL (≈ 0.271 µM) (Saccharomyces cerevisiae; microbial growth, broth dilution; BY4741; 48 h).
`CCOC(=O)C1=C(CN2CCN(Cc3cccc(B(O)O)c3)CC2)NC(c2nccs2)=NC1c1ccc(F)cc1Br` (stereo not drawn) gave an EC50 of 1.27 µM (Hepatitis B virus; viral replication, inhibitor, qPCR; HepDES19; 72 h).
The IC50 of `Fc1ccc(C=NNC(=S)Nc2cccnc2)cc1` is reported as 201 µM (Leishmania tropica; parasite growth; J774.A1; 72 h, intracellular, amastigote).
`Cc1ccc(N=Nc2c(N)nn3c(-c4ccc(C)cc4)cc(-c4ccc(OCc5ccccc5)cc4)nc23)cc1` has an MIC of 62.5 µg/mL (≈ 119 µM) (Saccharomyces cerevisiae; microbial growth, broth dilution; ATCC9763).
The IC50 of `CNC(=S)NN=Cc1ccc(C)cc1` is reported as 452 µM (Leishmania tropica; parasite growth; J774.A1; 72 h, intracellular, amastigote).
The IC50 of `Cc1ccc(C2Oc3ccccc3C=C2[N+](=O)[O-])cc1` (stereo not drawn) is reported as 164 µg/mL (Leishmania tropica; parasite growth; THP-1; 72 h, intracellular, amastigote).
`CCOC(=O)C1=C(CN2CCN(Cc3cccc(B4OC(C)(C)C(C)(C)O4)c3)CC2)NC(c2nccs2)=NC1c1ccc(F)cc1Br` (stereo not drawn) has an EC50 of 1.3 µM (Hepatitis B virus; viral replication, inhibitor, qPCR; HepDES19; 72 h).
